Most compounds without a hit are left out; they make up all but 3.5% or so of the library.
TCR-CD3 inh: inhibitors of human TCR-CD3 interaction, primary screen, biochemical, fluorescence, TAMRA-labeled TCR probe; inhibition, % at 9.4 µM; actives 0.37% (n = 360,000); AID 651800, 2012; in the data active = inhibition above about 19%;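 note: recombinant mutant TCR 2C K166C tagged with TAMRA read by polarization; 0% = receptor in buffer alone and 100% = receptor with positive control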
rCAG binder: binders of r(CAG) RNA repeats, primary screen, biochemical, fluorescence; actives 1.3% (n = 370,000); r(CAG) RNA repeat, TO-PRO-1 dye displacement fluorescence; inhibition, % at 3 µM;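 active = inhibition above the plate cutoff, the mean of all test compounds on that plate plus 3 SD, cut at about 35% in these data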;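 note: 0% = DMSO alone and 100% = 100 µM mitoxantrone as full dye displacement; higher means more dye released from RNA so lower well fluorescence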
SIAE primary: human SIAE inhibitors, primary screen, biochemical, fluorescence polarization, FP-Rh probe, 1536-well HTS; AID 1053197, 2014; SIAE FP-Rh probe binding; actives 0.69% (n = 370,000); inhibition, % at 9.66 µM; Sialate O-acetylesterase (Homo sapiens), Q9HAT2;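 active = inhibition above a cutoff: mean of compounds within the control limits plus 3 SD of those, cut at about 17% in these data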;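 note: 0% = plate median of compound wells and 100% = probe without SIAE protein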
Target sequence (Q9HAT2 whole entry, looked up): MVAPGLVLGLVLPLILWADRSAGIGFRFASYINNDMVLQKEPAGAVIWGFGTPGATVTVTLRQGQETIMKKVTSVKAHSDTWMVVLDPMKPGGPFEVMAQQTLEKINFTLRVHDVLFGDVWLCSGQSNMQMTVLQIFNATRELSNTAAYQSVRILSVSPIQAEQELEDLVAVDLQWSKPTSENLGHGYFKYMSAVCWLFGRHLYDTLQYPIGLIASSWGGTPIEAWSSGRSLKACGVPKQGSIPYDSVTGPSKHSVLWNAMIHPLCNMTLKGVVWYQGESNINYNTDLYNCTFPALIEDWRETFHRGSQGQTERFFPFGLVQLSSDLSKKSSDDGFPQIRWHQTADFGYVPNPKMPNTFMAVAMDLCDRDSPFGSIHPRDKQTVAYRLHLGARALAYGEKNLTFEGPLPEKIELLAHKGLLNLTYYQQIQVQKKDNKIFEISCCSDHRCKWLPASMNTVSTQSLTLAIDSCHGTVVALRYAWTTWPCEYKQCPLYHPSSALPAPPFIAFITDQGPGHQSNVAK
PRMT1 FP inh: PRMT1 methyltransferase inhibitors, primary screen, biochemical, fluorescence polarization; actives 1.3% (n = 370,000); recombinant PRMT1, activity-based probe fluorescence polarization; AID 652257, 2013; Protein arginine N-methyltransferase 1 (Homo sapiens), Q99873; inhibition, % at 2.79 µM;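 active = inhibition above about 21% made by adding two undisclosed values, limit read from the data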
HTRA1 inh: HTRA1 serine protease inhibitors, primary screen, biochemical, fluorescence polarization, HTS. recombinant HTRA1, FP-rhodamine activity-based probe. inhibition, % at 5.96 µM. AID 504803, 2011. actives 0.5% (n = 340,000); in the data active = inhibition above about 36%;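 note: 0% = enzyme with DMSO and 100% = wells lacking enzyme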
ABHD4 inh: ABHD4 inhibitors, primary screen, biochemical, fluorescence polarization, mouse | (Lyso)-N-acylphosphatidylethanolamine lipase (Mus musculus), Q8VD66 | purified mABHD4, FP-Rh probe fluorescence polarization | inhibition, % at 8.92 µM | actives 0.54% (n = 370,000);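 active = inhibition exceeding the mean over every tested compound plus 3 SD, cut at about 30% in these data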;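 note: 0% = plate median of compound wells and 100% = S159A mutant with DMSO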
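Test system: mouse ABHD4 enzyme, wild type. Reagent: FP-Rh fluorescent activity-based probe, added after compound pre-incubation. Timing: pre-incubation 45 min, probe exposure 60 min, at 25 °C. Technique: FP readout, ex 525 nm / em 598 nm. Benchmarks: high control S159A mutant with DMSO, low control median of compound wells.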
mABHD4 conf: ABHD4 inhibitors, retest, confirmation, biochemical, fluorescence polarization, mouse; shares compounds with ABHD4 inh; purified mABHD4, FP-Rh probe fluorescence polarization; inhibition, % at 8.92 µM; actives 55% (n = 1,800); AID 720658, 2013;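 active = mean inhibition across replicates above the hit cutoff set in the primary screen, cut at about 30% in these data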;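 note: 0% = wild-type ABHD4 with DMSO and 100% = catalytically dead S159A mutant with DMSO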
SIAE inh conf: human SIAE inhibitors, retest, confirmation, biochemical, fluorescence polarization, FP-Rh probe, triplicate; actives 13% (n = 2,300); AID 1117263, 2014; SIAE FP-Rh activity-based probe; inhibition, % at 9.66 µM; shares compounds with SIAE primary;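 active = mean inhibition of the replicates above the hit cutoff set in the primary screen, cut at about 17% in these data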;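 note: 0% = SIAE with DMSO and probe and 100% = probe without SIAE; inhibitors lower polarization as more probe stays unbound to SIAE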
Starred values were filed as active, the others as inactive; . = not tested or not shown.

SMILES	TCR-CD3 inh	rCAG binder	SIAE primary	PRMT1 FP inh	HTRA1 inh	ABHD4 inh	SIAE inh conf	others
Cc1cccc(C)c1-n1nnnc1C(c1ccccc1OC(F)(F)F)N1CCC(n2c(=O)[nH]c3ccccc32)CC1 (stereo unspecified)	5.8	3.2	-13.2	0.8	.	5.1	.
O=c1[nH]c(=O)n(CCC2=CCCCC2)c(O)c1C=NC1CCN(Cc2ccccc2)CC1	-2.3	2.4	-3.4	1.1	0.8	5.9	.
CCOC(=O)CSCCOc1ccc(C=C2C(=O)NC(=O)NC2=O)cc1OC	3.6	-1.6	4.4	5.7	.	-6.5	.
CN(C)C1C(=O)C(C(N)=O)=C(O)C2(O)C(=O)C3=C(O)c4c(O)cccc4C(C)(O)C3CC12 (stereo unspecified)	.	.	.	.	8.6	.	.
COc1ccc2[nH]c3c(c2c1)CCNC3C (stereo unspecified)	-15.9	2.7	2.1	-1.3	-1.0	-2.9	.
CNC(=O)Oc1cccc(-c2cn3cc(OC(=O)NC)ccc3n2)c1	6.9	2.1	17.1*	10.3	20.9	40.4*	5.0	mABHD4 conf=22.0
COc1ccc(N2C(=O)NC(=O)/C(=C\c3ccccc3[N+](=O)[O-])C2=O)cc1	0.0	6.9	1.9	8.5	0.8	7.7	.
NP(=O)(OCCCc1ccccc1)Oc1ccccc1Cl (stereo unspecified)	8.3	-4.9	56.5*	-1.1	10.8	2.1	54.0*
Cc1ccc(-c2cc(-c3ccc(C)cc3)[n+](C)o2)cc1	5.9	1.9	18.1*	-1.4	8.5	15.0	0.6
Cc1ccc(S(=O)(=O)N2Cc3cc(N4CCOCC4)ccc3-n3nncc3C2)cc1	0.1	0.1	0.0	-1.4	.	2.9	.
CCCCN1C(=O)/C(=C\c2ccco2)C(=O)N(CCc2ccccc2)C1=O	-8.6	27.3	-8.5	8.9	18.4	-5.3	.
Cc1cc(Br)cn2c(CC(=O)N3CCCCC3)c(-c3ccc(F)cc3)nc12	1.2	4.8	0.3	3.3	.	-1.0	.
CC1C2Cc3ccc(O)cc3C1(C)CCN2CC1CC1 (stereo unspecified)	1.7	3.1	0.0	-3.5	.	4.3	.
O=c1[nH]c(=O)n(CCC2=CCCCC2)c(O)c1/C=N/Nc1cccc2ccccc12	-16.1	25.5	9.6	17.9	30.9	33.3*	.	mABHD4 conf=15.6
CC[C@]12CCN(CC3(O)CC3)[C@H](Cc3ccc(O)cc31)C2(C)C	1.7	2.9	-0.1	-0.9	.	2.2	.
O=c1cc(C(F)(F)F)c2cc3c4c(c2o1)CCCN4CCC3	9.5	-191.0	17.9*	101.4*	-9.7	29.2	9.6
CN1/C(=C\C=C2C(=O)NC(=S)NC2=O)C(C)(C)c2ccccc21	-2.5	-198.7	59.8*	-40.5	-1.4	-16.5	153.3*
O=c1[nH]c(=S)n(-c2ccccc2F)c(O)c1C=Nc1ccc(N2CCOCC2)cc1	4.1	5.9	8.7	16.2	12.2	57.8*	.	mABHD4 conf=2.3
COc1ccc(CN2CCCC(C(=O)c3cccc(Cl)c3)C2)cc1 (stereo unspecified)	0.9	-8.8	-0.5	3.9	-0.1	-3.8	.
CC(=O)N1CCN(c2ccc(N=Cc3c(O)n(-c4ccc(Cl)cc4)c(=O)[nH]c3=O)cc2)CC1	4.5	5.4	10.6	2.9	23.5	41.5*	.	mABHD4 conf=4.6
NP(=O)(OCCCc1ccccc1)Oc1ccc(Cl)cc1 (stereo unspecified)	-1.7	-8.2	48.5*	-0.5	-4.0	-2.3	45.7*
O=c1[nH]c2ccccc2n1C1CCN(Cc2ccc(-c3[nH]c4cc5ncnc5cc4nc3-c3ccccc3)cc2)CC1	7.4	16.8	-25.9	-0.4	.	-13.9	.
CCCCn1c(=O)c(C=Nc2ccc(Cl)cc2)c(O)n(Cc2ccco2)c1=O	3.9	10.4	-37.7	5.0	-19.9	0.1	.
COC12CCC3(CC1C(C)(O)C(C)(C)C)[C@H]1Cc4ccc(O)c5c4[C@@]3(CCN1CC1CC1)C2O5 (stereo partly specified)	2.3	4.9	4.1	-1.1	-12.9	-3.3	.
COc1cc2c(cc1OC)-c1c(OC)c(OC)cc3c1[C@H](C2)[N+](C)(C)CC3	-2.9	-0.4	18.4*	-1.0	-3.0	2.0	2.6
SMILES	TCR-CD3 inh	rCAG binder	SIAE primary	PRMT1 FP inh	HTRA1 inh	ABHD4 inh	SIAE inh conf	others
CC(C)CCOP(N)(=O)Oc1ccccc1Cl (stereo unspecified)	-4.3	-7.4	38.8*	-0.2	2.3	2.3	29.5*
CC(C)(C)n1nnnc1C1CN=C(c2ccccc2)c2ccccc2N1 (stereo unspecified)	.	-1.3	-1.6	-2.2	.	2.9	.
Cn1cc(C=C2C(=O)NC(=O)NC2=O)c2ccccc21	2.6	4.1	47.3*	11.3	3.4	4.7	-21.6
O=c1[nH]c2ccccc2n1C1CCN(C(c2cc3ccccc3o2)c2nnnn2Cc2ccccc2)CC1 (stereo unspecified)	1.4	12.2	-12.8	-1.0	.	6.3	.
COc1ccc(OC(=O)N(C)C[C@@H]2OCc3ccccc3-c3c(n(C)c4ccccc34)C(=O)N([C@H](C)CO)C[C@@H]2C)cc1	4.9	8.0	-8.6	3.5	-7.5	-0.6	.
CN(C(=O)Cc1ccc2c(c1)OCO2)C1CCCN(Cc2ccccc2F)C1 (stereo unspecified)	1.9	-6.7	22.8*	-1.1	0.8	-4.3	2.0
COc1ccc(CN2CCCC(C(=O)c3ccc(Cl)cc3)C2)c(OC)c1 (stereo unspecified)	6.9	-5.2	17.6*	-1.5	2.5	0.9	-4.2
O=C(c1ccc2c(c1)N(Cc1ccc(F)cc1)CCS2)N1CCC2(CC1)OCCO2	-2.6	-9.0	17.8*	0.8	1.6	4.1	1.5
COC(=O)C1=C(c2ccc(OCc3ccccc3)cc2)C[C@@H]2CC[C@H]1N2C(=O)NCc1ccc(OC)c(OC)c1	5.7	0.3	0.6	-0.9	-18.1	46.0*	.	mABHD4 conf=58.0*
COc1cc(/C=C2\C(=O)NC(=O)N(c3ccccc3)C2=O)cc(OC)c1OC	9.3	1.9	0.7	5.8	6.0	7.9	.

Bioassay records as filed in PubChem BioAssay.
